The list is not random: actives were taken first. Their share in the collection is about 4.7%.
aSyn UTR inh = 5' untranslated region of α-synuclein, MLPCN primary screen. alpha-synuclein 5'UTR reporter, inhibitor activity. inhibition, % (tested at 7.5 µM). 300,000 compounds, 0.82% hits; in the data active = inhibition above about 60%;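 also: H4 neuroglioblastoma cells stably carrying SNCA 5'UTR luciferase fusion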
Mdm2 MdmX PPI = human Mdm2/MdmX binding inhibition. O15151+Q00987. SaOS-2 split-luciferase Mdm2/MdmX complementation, luminescence. inhibition, % at 8 µM. 330,000 compounds, 3% hits. AID 485346;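 active = inhibition of at least 50% at 8 µM in the primary screen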
Target sequence (O15151 whole entry, looked up): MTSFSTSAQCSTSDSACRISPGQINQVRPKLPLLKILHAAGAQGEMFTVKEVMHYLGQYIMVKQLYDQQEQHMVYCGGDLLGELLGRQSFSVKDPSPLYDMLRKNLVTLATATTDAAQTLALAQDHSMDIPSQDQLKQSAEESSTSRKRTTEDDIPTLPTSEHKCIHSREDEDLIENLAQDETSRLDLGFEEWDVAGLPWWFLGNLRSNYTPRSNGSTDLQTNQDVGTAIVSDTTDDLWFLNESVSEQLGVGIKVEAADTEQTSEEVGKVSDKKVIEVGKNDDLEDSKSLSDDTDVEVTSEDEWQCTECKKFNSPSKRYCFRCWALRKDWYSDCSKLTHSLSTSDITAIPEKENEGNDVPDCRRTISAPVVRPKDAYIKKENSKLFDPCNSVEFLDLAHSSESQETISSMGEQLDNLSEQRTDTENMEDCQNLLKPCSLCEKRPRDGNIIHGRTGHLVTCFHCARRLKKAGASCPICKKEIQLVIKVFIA
Target sequence (Q00987 whole entry, looked up): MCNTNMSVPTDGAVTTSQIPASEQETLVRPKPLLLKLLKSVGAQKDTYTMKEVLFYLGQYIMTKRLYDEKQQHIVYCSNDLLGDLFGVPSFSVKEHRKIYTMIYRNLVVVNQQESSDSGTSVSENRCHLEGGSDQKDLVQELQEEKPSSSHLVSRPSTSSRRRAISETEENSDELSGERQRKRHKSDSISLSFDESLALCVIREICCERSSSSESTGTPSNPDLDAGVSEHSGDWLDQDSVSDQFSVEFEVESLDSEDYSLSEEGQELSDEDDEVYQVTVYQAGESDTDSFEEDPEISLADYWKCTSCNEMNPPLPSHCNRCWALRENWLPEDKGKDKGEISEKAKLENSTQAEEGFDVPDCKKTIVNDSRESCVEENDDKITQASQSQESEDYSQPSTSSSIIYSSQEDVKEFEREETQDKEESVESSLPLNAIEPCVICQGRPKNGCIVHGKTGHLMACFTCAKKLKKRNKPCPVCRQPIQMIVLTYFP
IMP-1 inh = blocks Pseudomonas aeruginosa IMP-1 metallo-beta-lactamase. AID 1556. inhibition, % at 5.6 µM. 290,000 compounds, 0.45% hits. purified IMP-1, nitrocefin hydrolysis, epi-absorbance fluorescence;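 active = inhibition above the mean plus 3 SD of all compounds in the same screening run, cut at about 4.5% in these data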
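Assay system: purified IMP-1; Quantity: IMP-1 0.2 nM before substrate addition; Medium: HEPES buffer pH 7.1 with ZnSO4 and Brij 35; Incubation: 15 min enzyme–compound preincubation, then 25 min nitrocefin reaction, 25 °C; Signal: fluorescence quenching readout, ex 480/em 530 nm; Controls: DMSO with and without IMP-1; Repeats: singlicate testing.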
Jurkat NFkB inh = inhibitors of the PMA/ionomycin-induced NF-kB reporter in Jurkat cells; PMA/ionomycin-induced NF-kB luciferase reporter, luminescence; inhibition, % at 4 µM; 330,000 compounds, 0.53% hits; AID 435003; in the data active = inhibition above about 50%
697 NFkB inh = inhibitors of the PMA/ionomycin-induced NF-kB reporter in 697 B cells; AID 435022; 330,000 compounds, 0.33% hits; 697 B-cell NF-kB luciferase reporter, 16 h; inhibition, % at 4 µM; in the data active = inhibition above about 35%
VIM-2 inh = inhibitors of Pseudomonas aeruginosa VIM-2 metallo-beta-lactamase; purified VIM-2, nitrocefin hydrolysis, epi-absorbance fluorescence; inhibition, % at 5.6 µM; 290,000 compounds, 0.89% hits;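 active = inhibition above the mean of all tested compounds plus 3 SD, cutoff set per screening run, cut at about 7.5% in these data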;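 also: red hydrolysis product quenches plate fluorescence so inhibitors raise well fluorescence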
Mdm2 MdmX conf = confirmation of human Mdm2/MdmX interaction inhibitors. shares compounds with Mdm2 MdmX PPI. Mdm2-MdmX binding, luminescent assay. inhibition, % at 8 µM. 10,000 compounds, 55% hits. AID 489028; in the data active = inhibition above about 40%
FLuc counter = counter-screen for Mdm2/MdmX inhibitors: full-length luciferase. shares compounds with Mdm2 MdmX PPI. SaOS-2 full-length luciferase counterscreen, luminescence. inhibition, % at 8 µM. 6,200 compounds, 77% hits. AID 504607;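 active = mean inhibition at 8 µM reaching about 37%, which flags the compound as non-specific, limit read from the data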;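 also: p53-null SaOS-2 cells with luciferase driven by a doxycycline-inducible promoter; compound on cells about two nights before reading with doxycycline added after day one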
Large screens that a line does not name were inactive (follow-up assays come after a bar, where shown).

CCN(CC)C(=O)CSc1nc2cccnc2n1-c1ccccc1OC	none
Cc1ccc(CC(=O)O/N=C(\N)Cc2ccc([N+](=O)[O-])cc2)cc1	none
CCN1CCN(Cc2ccc(NC(=O)c3cc(NC(=O)c4nccnc4N)cc(OC)c3)cc2C(F)(F)F)CC1	none (no result: IMP-1 inh, VIM-2 inh)
COc1cccc2sc(N3CCN(c4nc5ccccc5s4)CC3)nc12	Mdm2 MdmX PPI 62 | Mdm2 MdmX conf 61 | FLuc counter 81
NC1=NC(=Nc2cccc(Cl)c2)c2ccccc21	Mdm2 MdmX PPI 51 | Mdm2 MdmX conf inactive
C=Cn1ccnc1P(=S)(c1ccc2c(c1)c1ccccc1n2CC)c1nccn1C=C	Mdm2 MdmX PPI 66.6 | Mdm2 MdmX conf 63.2 | FLuc counter 55.9
c1ccc2c(c1)oc1c(NCCCN3CCOCC3)ncnc12	none
O=S(=O)(c1ccc(Cl)cc1)N1CN(CC2CCCO2)c2nc3ccccc3nc21 (configuration not stated)	none
CCN(CC)CCNC(=O)c1ccc(NC(=O)c2ccc(COc3ccccc3)cc2)cc1	Mdm2 MdmX PPI 83 | Mdm2 MdmX conf inactive
COc1ccc(-n2nc(C(=O)NCC(=O)Nc3cccc(Cl)c3)c3ccccc3c2=O)cc1OC	Mdm2 MdmX PPI 80 | Mdm2 MdmX conf 48 | FLuc counter 37
C=CCn1c(SCC(=O)Nc2cc(C)on2)nc2sc3c(c2c1=O)CCCC3	Mdm2 MdmX PPI 61 (no result: aSyn UTR inh) | Mdm2 MdmX conf inactive
Cc1cc(C)n(-c2nc(NCCC(C)C)c3c4c(sc3n2)COC(C)(C)C4)n1	none (no result: Mdm2 MdmX PPI, Jurkat NFkB inh, 697 NFkB inh)
CCOC(=O)CCS(=O)(=O)c1nc(-c2ccccc2)cc(C(F)(F)F)n1	Mdm2 MdmX PPI 100.3 | Mdm2 MdmX conf 100.2 | FLuc counter 51.2
O=C(Nc1ccc(F)cc1)c1nc[nH]c1C(=O)Nc1ccc([N+](=O)[O-])cc1	Mdm2 MdmX PPI 92 | Mdm2 MdmX conf inactive
COc1ccc(Cl)cc1-c1nc(-c2ccc(Br)o2)no1	Mdm2 MdmX PPI 51 | Mdm2 MdmX conf inactive
Cc1ccc(CN2CCC(c3cc(-c4ccc(Cl)cc4)n[nH]3)CC2)cc1	Mdm2 MdmX PPI 64 | Mdm2 MdmX conf inactive | FLuc counter 74
COc1ccc(CN2CCC(C(=O)c3ccc(Cl)cc3)CC2)cc1	none
O=[N+]([O-])c1cc(-c2nc(-c3ccncc3)no2)ccc1Cl	Mdm2 MdmX PPI 99 | Mdm2 MdmX conf 81 | FLuc counter inactive
Cc1cccc2cc3c(NC(=O)C(C)(C)C)nn(CC(C)C)c3nc12	none
COc1cc2ccccc2cc1C(=O)Nc1sc2c(c1C(N)=O)CCN(C(C)C)C2	aSyn UTR inh 102, Mdm2 MdmX PPI 100, IMP-1 inh 7.1 | Mdm2 MdmX conf 42 | FLuc counter 48
CC1=Nc2cc(C(=O)NCCCN3CCOCC3)ccc2Sc2c(C)ccc(C)c21	Mdm2 MdmX PPI 66.1 | Mdm2 MdmX conf inactive
O=C(NNc1nc2ccc(Cl)cc2s1)c1cc(-c2cccs2)nc2ccccc12	Mdm2 MdmX PPI 53 | Mdm2 MdmX conf 62 | FLuc counter 61
N#CC1=C2SCC(O)(c3ccccc3)N2C(=O)CC1c1cccs1 (configuration not stated)	none (no result: aSyn UTR inh, Mdm2 MdmX PPI, Jurkat NFkB inh, 697 NFkB inh)
COc1ccc(/C=C/c2cc[n+](C(=O)Cc3ccccc3)cc2)cc1	Mdm2 MdmX PPI 63 (no result: aSyn UTR inh) | Mdm2 MdmX conf 52 | FLuc counter 45
CC(C)CN=C(NS(=O)(=O)c1ccccc1)C(Cl)(Cl)Cl	Mdm2 MdmX PPI 88 | Mdm2 MdmX conf 81 | FLuc counter inactive
CC(C)N(C(=O)CS(=O)(=O)c1ccc(Cl)c(Cl)c1)C(C)C	none
Cc1cccc(N=C2N=C(N)c3ccccc32)c1	none
CN1Cc2sc(NC(=S)NC(=O)c3ccccc3)c(C#N)c2CC1(C)C	Mdm2 MdmX PPI 58 | Mdm2 MdmX conf 62 | FLuc counter 61
O=C(C[C@H]1C[C@H](C(=O)N2CCOCC2)[C@@]2(CCC3CCCC3)c3[nH]c4cc(-c5ccco5)ccc4c3CCN2C1=O)NCC12CC3CC(CC(C3)C1)C2	Mdm2 MdmX PPI 54 (no result: aSyn UTR inh, IMP-1 inh, Jurkat NFkB inh, VIM-2 inh) | Mdm2 MdmX conf inactive
COc1ccc(Br)cc1/C=N/n1nnnc1N	none
CCN(CC)CCNc1nc(-n2nc(C)cc2C)nc2sc3c(c12)CC(C)(C)OC3	Mdm2 MdmX PPI 61.1 | Mdm2 MdmX conf inactive
CC(C)(C)c1cc(NCCCn2ccnc2)n2ncc(-c3ccc(Cl)cc3)c2n1	Mdm2 MdmX PPI 73.9 | Mdm2 MdmX conf 42.5 | FLuc counter inactive
Cc1ccccc1-n1c(C)n[nH]c1=S	none
Cc1cc(-n2c(SCC(=O)Nc3ccc(Br)cc3)nc3n[nH]c(C)c3c2=N)ccc1Cl	Mdm2 MdmX PPI 86 | Mdm2 MdmX conf 43 | FLuc counter 64
C=CCn1c(O)c(N=NC(=S)Nc2ccccc2F)c2ccccc21	aSyn UTR inh 67.4, Mdm2 MdmX PPI 75.8 | Mdm2 MdmX conf 57.0 | FLuc counter 50.0
CCNc1c(NS(=O)(=O)c2ccc(Cl)s2)c(=O)oc2ccccc12	none
Cc1ccc(NC(=O)c2ccccc2SCC(=O)N2CCCC2)cc1S(=O)(=O)N(C)C	none
COCCCNC(=S)NNC(=O)c1ccc(C(C)(C)C)cc1	none
CCOc1ccc(CN(C)C(=O)CNC(=O)C2CCCCC2)cc1	none
CC(=O)N(C1=C(N2CCOCC2)C(=O)c2ccccc2C1=O)c1ccc(C(=O)O)cc1	none
C/C(=N\NC(=O)c1c(Br)cnn1C)c1ccc(NC(=O)c2ccc(F)cc2)cc1	Mdm2 MdmX PPI 67 | Mdm2 MdmX conf inactive
C=CCC[C@@H](Cc1ccc(F)cc1)C(=O)OC[C@H](Cc1c[nH]c2ccccc12)NC(=O)[C@@H](CC=C)CC(=O)N[C@H](CO)Cc1ccccc1	none (no result: aSyn UTR inh, IMP-1 inh, VIM-2 inh)
Cc1cccc(NS(=O)(=O)c2ccc(C)c(C(=O)OCC(=O)Nc3cc(C)on3)c2)c1	Mdm2 MdmX PPI 88 | Mdm2 MdmX conf 76 | FLuc counter inactive
CCn1cc(C(=O)NCCCN2CCCC(C)C2)c(=O)c2cc(S(=O)(=O)N(C)C3CCCCC3)ccc21 (configuration not stated)	none
CC(C)(C)NC(=O)c1ccc(NC(=O)c2ccccc2-c2ccccc2C(=O)O)cc1	none
N/C(=N\c1nc2ccccc2o1)NC(=O)c1cccc(Cl)c1	Mdm2 MdmX PPI 51 | Mdm2 MdmX conf inactive
COc1ccc(NC(=O)c2cccc3c2C(=O)c2ccc(-c4cnc(OC)nc4)cc2S3(=O)=O)cc1	none (no result: aSyn UTR inh, IMP-1 inh, VIM-2 inh)
CC1CCCCN1S(=O)(=O)c1cccc2cccnc12 (configuration not stated)	none
COc1cc(/C=C/C(=O)N2CCCN(C(=O)/C=C/c3cc(OC)c(OC)c(OC)c3)CC2)cc(OC)c1OC	none
O=C(Nc1ccc(Cl)c(S(=O)(=O)N2CCOCC2)c1)c1n[nH]c(=O)c2ccccc12	Mdm2 MdmX PPI 60 (no result: aSyn UTR inh, IMP-1 inh, VIM-2 inh) | Mdm2 MdmX conf inactive
